The values below come from ChEMBL document CHEMBL1148384, “Design and synthesis of peptidomimetic protein farnesyltransferase inhibitors as anti-Trypanosoma brucei agents” (J Med Chem, 2004).

Test [1] has as its system protein farnesyltransferase (Trypanosoma brucei). Briefly: Inhibition of against Trypanosoma brucei protein farnesyltransferase at 50 nM concentration.
For test [2], the system named is Trypanosoma brucei rhodesiense. Briefly: Effective dose required to inhibit the growth of Trypanosoma brucei rhodesiense. Particulars: read-out: ED50 (the source's name). The test is classed as functional. The essentials: (§1)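 Bloodstream-form trypomastigotes of strain STIB 900 were grown in HMI-18 with nonessential amino acids, glucose and 15% heat-inactivated FCS at 37 °C, 5% CO2. Compounds were given as serial dilutions, in triplicate, from 1 × 10^4 cells/well. Cultures ran 72 h before Alamar Blue read-out, and ED50 was fitted.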

For test [3], the system named is Trypanosoma brucei brucei. The experiment in a line: Effective dose required to inhibit the growth of Trypanosoma brucei. The settings on record: read-out: ED50 (the source's name). The test is classed as functional. Put shortly: (§2)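 Bloodstream-form strain 427 was grown in HMI-9 with 10% FBS at 37 °C, 5% CO2. Cells were seeded at 1 × 10^4 trypomastigotes/well in triplicate, with serial dilutions from 20 mM DMSO stocks. Growth was read with Alamar Blue at 48 h, pentamidine served as positive control, and ED50 was fitted from the curves.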

Test [4] has as its system NIH3T3. The experiment in a line: Effective dose against murine 3T3 fibroblasts cells. The test is classed as functional. The settings on record: Mus musculus, read-out: ED50 (the source's name). The essentials:
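Murine 3T3 fibroblasts were grown in RPMI 1640 with 10% FBS and held 72 h with compound at 37 °C, 5% CO2.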

In test [5] the test system is NIH3T3. Briefly: Dose required against murine 3T3 fibroblasts cells; 1-10 uM. In kind it is functional. Particulars: Mus musculus, read-out: ED50 (the source's name).
Test [6] has as its system Trypanosoma brucei brucei. The experiment in a line: Dose required to inhibit growth of Trypanosoma brucei; 1-10 uM. In kind it is functional. Particulars: read-out: ED50 (the source's name). The essentials: as §2
Test [7] concerns Trypanosoma brucei brucei. The experiment in a line: Dose required to inhibit growth of Trypanosoma brucei; 0.5-5 uM. Particulars: read-out: ED50. In kind it is functional. Put shortly:
as §2

The subject of test [8] is protein farnesyltransferase (Trypanosoma brucei). Briefly: Inhibition of Trypanosoma brucei protein farnesyltransferase at 50 nM (0-14%).
The test system of test [9] is Trypanosoma brucei rhodesiense. The experiment in a line: Dose required to inhibit growth of Trypanosoma brucei rhodesiense; 0.14-0.8 uM. In kind it is functional. The settings on record: read-out: ED50 (the source's name). The essentials:
as §1

In test [10] the test system is Protein farnesyltransferase (Trypanosoma brucei). The experiment in a line: Inhibition of Trypanosoma brucei protein farnesyltransferase at 50 nM (82-87%).

Turning to `COC(=O)[C@H](CCSC)NC(=O)c1ccc(CNCc2c[nH]cn2)cc1-c1ccccc1C`, in test [1], the inhibition turned out to be 41%. Besides, the EC50 in test [2] worked out at 0.0026 µM; in test [3], 0.025 µM; in the test on NIH3T3 [4], 25 µM.
As to `CSCC[C@H](NC(=O)c1ccc(NCc2cn(CC3CCCCC3)cn2)cc1-c1ccccc1)C(=O)O`, the inhibition in test [1] turned out to be 12%.
For the compound `CSCC[C@H](NC(=O)c1ccc(CNCc2c[nH]cn2)cc1-c1ccccc1C)C(=O)OCc1ccccc1`, the inhibition in [1] worked out at 41.7%. The EC50 was 0.02 µM in test [3] and > 10 µM with NIH3T3 [5].
Take `COC(=O)[C@H](CCSC)NC(=O)c1ccc(NCc2cncn2Cc2ccccc2C)cc1-c1ccccc1`: in test [1], the inhibition is 0%. Moreover, the results for the EC50 (in test [6]; in the test on NIH3T3 [4]) were ≤ 10 µM and > 10 µM, respectively.
Regarding `CSCC[C@H](NC(=O)c1ccc(NC[C@@H](N)CS)cc1-c1ccccc1)C(=O)O`, the EC50 in test [2] was 9.2 µM; in test [3], > 25 µM; with NIH3T3 [4] it was > 25 µM.
For `N#Cc1ccc(Cn2cncc2CNc2ccc(C(=O)Nc3cccc([N+](=O)[O-])c3)c(-c3ccccc3)c2)cc1`, in [1], the inhibition amounted to 9.1%. Further, the EC50 is 3 µM in test [2], > 10 µM in test [3] and > 10 µM with NIH3T3 [4].
`CSCNC(=O)c1ccc(NCc2cncn2Cc2ccc(C#N)cc2)cc1-c1ccccc1` yielded an inhibition in [1] of 17.1%. Moreover, the EC50 in test [2] was 3 µM; in test [3], > 10 µM; in the test on NIH3T3 [4] it was > 10 µM.
Turning to `COC(=O)[C@H](CCSC)NC(=O)c1ccc(NCc2cncn2Cc2ccc(C#N)cc2)cc1-c1ccccc1`, the EC50 in [7] is ≤ 5 µM; in the test with NIH3T3 [4], > 10 µM; in test [9] it was ≤ 0.8 µM. Besides, the inhibition in test [8] is ≤ 14%.
With `CSCC[C@H](NC(=O)c1ccc(CN(Cc2c[nH]cn2)Cc2c[nH]cn2)cc1-c1ccccc1C)C(=O)O`, the EC50 is > 10 µM in [6], 0.9 µM in [2] and > 10 µM with NIH3T3 [4].
For `CSCC[C@H](NC(=O)c1ccc(NCc2cncn2Cc2ccc(C#N)cc2)cc1-c1ccccc1)C(=O)O`, the EC50 is > 60 µM in test [2], > 10 µM in test [3] and > 10 µM with NIH3T3 [4]. The inhibition in test [10] was ≤ 87%.
In the case of `CSCC[C@H](NC(=O)c1ccc(CNCc2c[nH]cn2)cc1-c1ccccc1C)C(=O)OC(C)C`, the inhibition in test [1] is 6.2%. In addition, the EC50 turned out to be 0.003 µM in test [2], 0.005 µM in test [3] and 10 µM with NIH3T3 [4].
With `CSCC[C@H](NC(=O)c1ccc(NCc2cncn2CC2CCCCC2)cc1-c1ccccc1)C(=O)O`, the inhibition in test [1] came out at 69.8%.
Same read-out and setting: in the case of `CSCC[C@H](NC(=O)c1ccc(NCc2cn(Cc3ccc(-c4ccccc4)cc3)cn2)cc1-c1ccccc1)C(=O)O` it was 4.5%.
With `COC(=O)[C@H](CCSC)NC(=O)c1ccc(NCc2cncn2Cc2ccc(Cl)cc2)cc1-c1ccccc1`, the EC50 was ≤ 5 µM in test [7], > 10 µM with NIH3T3 [4] and ≤ 0.8 µM in test [9]. Moreover, in test [8], the inhibition was ≤ 14%.
For `COC(=O)[C@H](CCSC)NC(=O)c1ccc(NCc2cncn2Cc2ccc([N+](=O)[O-])cc2)cc1-c1ccccc1`, in that order: ≤ 5 µM, > 10 µM, ≤ 0.8 µM and ≤ 14%.
`CCCCC(CC)OC(=O)[C@H](CCSC)NC(=O)c1ccc(CNCc2c[nH]cn2)cc1-c1ccccc1C` (some centres undefined) had an inhibition in test [1] of 15.2%. The figures for the EC50 (in [2]; in test [3]; in the test on NIH3T3 [5]) were 0.02 µM, 0.02 µM and > 10 µM, respectively.
Consider `COC(=O)[C@H](CCSC)NC(=O)c1ccc(NCc2cncn2Cc2ccc(-c3ccccc3)cc2)cc1-c1ccccc1`, for which the EC50 in [7] is ≤ 5 µM; in the test on NIH3T3 [4], > 10 µM; in test [9], > 0.14 µM. This compound also returned an inhibition in test [8] of 14%.
Take `COC(=O)[C@H](CCSC)NC(=O)c1ccc(NCc2cncn2Cc2ccccc2C#N)cc1-c1ccccc1`: the inhibition in test [1] is 0%. For the same compound, the EC50 in test [6] was ≤ 10 µM; in the test on NIH3T3 [4], > 10 µM.
The compound `CC(C)NC(=O)c1ccc(NCc2cncn2Cc2ccc(C#N)cc2)cc1-c1ccccc1` registered an inhibition in test [1] of 8.4%. Also, the EC50 in test [2] was 5.3 µM; in test [3] it was > 10 µM; in the test on NIH3T3 [4], > 10 µM.
Consider `COC(=O)[C@H](CCSC)NC(=O)c1ccc(NCc2cncn2Cc2ccc(C)cc2)cc1-c1ccccc1`, for which the EC50 in test [7] is ≤ 5 µM; in the test on NIH3T3 [4] it was > 10 µM; in test [9], ≤ 0.8 µM. For the same compound, the inhibition in test [8] is ≤ 14%.
In [1], `N#Cc1ccc(Cn2cncc2CNc2ccc(C(=O)NCc3ccccc3)c(-c3ccccc3)c2)cc1` showed an inhibition of 1.2%. Also, the EC50 in [2] is 8.2 µM; in [3] it was 10 µM; with NIH3T3 [4] it was > 10 µM.
In the same order, the values of `COC(=O)[C@H](CCSC)NC(=O)c1ccc(CN(Cc2c[nH]cn2)Cc2c[nH]cn2)cc1-c1ccccc1C` are 66.2%, 0.0015 µM, 0.1 µM and > 10 µM.
With `CCCCCn1cnc(CNc2ccc(C(=O)N[C@@H](CCSC)C(=O)O)c(-c3ccccc3)c2)c1`, the inhibition in test [1] stood at 11.5%.
In [1], `N#Cc1ccc(Cn2cncc2CNc2ccc(C(=O)Nc3cccc(C#N)c3)c(-c3ccccc3)c2)cc1` showed an inhibition of 2.2%. In addition, the EC50 (in [3]; in the test with NIH3T3 [4]) was > 10 µM throughout.
In test [1], `CSCC[C@H](NC(=O)c1ccc(CNCc2c[nH]cn2)cc1-c1ccccc1C)C(=O)OC1CCCCC1` registered an inhibition of 4.5%. Besides, the EC50 in test [2] was 0.018 µM; in test [3] it was 0.03 µM; with NIH3T3 [5], > 10 µM.
In [1], `N#CCNC(=O)c1ccc(NCc2cncn2Cc2ccc(C#N)cc2)cc1-c1ccccc1` registered an inhibition of 0%. Further, the EC50 in [2] was 45 µM; in test [3], > 10 µM; in the test on NIH3T3 [4] it was > 10 µM.
As for `COC(=O)[C@H](CCSC)NC(=O)c1ccc(NCc2cncn2Cc2ccccc2Cl)cc1-c1ccccc1`, the inhibition in [1] was 0%. In addition, the EC50 in [6] was ≤ 10 µM; in the test on NIH3T3 [4], > 10 µM.
The compound `COC(=O)[C@H](CCSC)NC(=O)c1ccc(CNCc2cncn2Cc2ccc(C#N)cc2)cc1-c1ccccc1C` displayed an inhibition in test [1] of 7%. Moreover, the EC50 in test [2] was 0.1 µM; in [3], 0.5 µM; with NIH3T3 [4], > 10 µM.
For `CCOC(=O)[C@H](CCSC)NC(=O)c1ccc(CNCc2c[nH]cn2)cc1-c1ccccc1C`, in that order: 10.4%, 0.005 µM, 0.01 µM and 10 µM.
In the case of `C=COC(=O)[C@H](CCSC)NC(=O)c1ccc(CNCc2c[nH]cn2)cc1-c1ccccc1C`, in test [1], the inhibition came out at 4.9%. Further, the EC50 in test [2] is 0.009 µM; in test [3] it was 0.01 µM; in the test on NIH3T3 [5], > 10 µM.
Compound `CCCCCn1cncc1CNc1ccc(C(=O)N[C@@H](CCSC)C(=O)O)c(-c2ccccc2)c1` returned an inhibition in [1] of 80.6%.
`CSCC[C@H](NC(=O)c1ccc(CNCc2[nH]cnc2C)cc1-c1ccccc1C)C(=O)O`: the inhibition in test [1] turned out to be 68.5%. The EC50 (in test [3]; in the test with NIH3T3 [4]) was > 10 µM in each case.
`N#Cc1ccc(Cn2cncc2CNc2ccc(C(=O)NCC3CCCCC3)c(-c3ccccc3)c2)cc1` showed an inhibition in test [1] of 18.6%. For the same compound, the values for the EC50 (in [6]; in test [2]; in the test on NIH3T3 [4]) were > 10 µM, 3.2 µM and > 10 µM, respectively.

The term inhibition denotes the change of the read-out against control, counted positive when it falls. The low end stands for little suppression, the high end for strong suppression.
